KCNK3 block: human KCNK3 channel inhibitors, primary screen, CHO cells, FluxOR thallium flux, B-score. AID 602410, 2012. hit rate 0.84% among 340,000. B-score at 10 µM. FluxOR fluorescence; active compounds read low;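 active means B-score under library mean minus 4 SD, starting fluorescence ratio at most library mean plus 5 SD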;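 further: more negative B-score means stronger inhibition of thallium flux through KCNK3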
KCNQ1 inh: inhibitors of human KCNQ1 channel, primary screen, cell-based, thallium flux, high-throughput; Potassium voltage-gated channel subfamily KQT member 1 (Homo sapiens), P51787; CHO-K1 KCNQ1, FluxOR thallium flux fluorescence; active compounds read high; B-score at 10 µM; hit rate 1.3% among 310,000; AID 2642, 2010;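 active means compounds whose thallium flux B-score, printed positive for inhibition, exceeds three library SD while starting fluorescence stays within three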;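 further: channel opened by potassium depolarization with thallium stimulus after 20 min compound exposure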
Kir21 inh: inhibitors of mouse Kir2.1 inward-rectifier potassium channel | B-score at 10 µM | hit rate 0.85% among 310,000 | AID 1672, 2009 | Inward rectifier potassium channel 2 (Mus musculus), P35561 | HEK293-Kir2.1, FluxOR thallium flux fluorescence; active compounds read low;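 active means fluorescence ratio B-score at or below minus 3 SD of library scores, with starting-brightness B-score within 2 SD, cut at about -4.2 in these data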;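 further: channel flux triggered by added potassium and thallium sulfate stimulus; B-score of peak minus minimum fluorescence over baseline after thallium stimulus; more negative B-score means stronger Kir2.1 block with less thallium influx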
KCNK9 inh: KCNK9 potassium channel inhibitors, primary screen, HEK293 cells, thallium flux. FluxOR thallium flux fluorescence; active compounds read low. Potassium channel subfamily K member 9 (Homo sapiens), Q9NPC2. B-score at 10 µM. AID 488922, 2010. hit rate 1.2% among 310,000;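 active means ratio B-score over 3 SD below the library mean, with starting fluorescence within 5 SD of its mean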;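 further: negative B-score means less thallium flux so channel inhibition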
Target sequence (Q9NPC2 whole entry, looked up): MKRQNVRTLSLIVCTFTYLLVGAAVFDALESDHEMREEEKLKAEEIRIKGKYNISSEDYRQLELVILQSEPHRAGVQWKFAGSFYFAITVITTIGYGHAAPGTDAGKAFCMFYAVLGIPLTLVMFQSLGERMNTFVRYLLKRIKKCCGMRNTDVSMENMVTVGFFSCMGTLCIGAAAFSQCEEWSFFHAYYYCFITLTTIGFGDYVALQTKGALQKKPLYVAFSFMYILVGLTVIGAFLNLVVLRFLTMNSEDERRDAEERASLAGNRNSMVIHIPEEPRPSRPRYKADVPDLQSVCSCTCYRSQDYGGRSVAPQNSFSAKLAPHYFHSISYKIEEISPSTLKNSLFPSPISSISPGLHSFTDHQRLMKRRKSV
KCNQ1 pot: potentiators or activators of KCNQ1 channel, primary screen, cell-based, thallium flux, high-throughput; CHO-K1 KCNQ1, thallium flux FluxOR fluorescence; active compounds read high; hit rate 0.35% among 310,000; Potassium voltage-gated channel subfamily KQT member 1 (Homo sapiens), P51787; B-score at 10 µM; AID 2648, 2010;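 active means fluorescence ratio B-score, a plate-corrected score, at least three library SD, with initial intensity B-score within 5 SD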
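Assay system: stable KCNQ1 CHO-K1 line; medium: assay buffer, equal DMSO in all wells; timing: 90 min dye loading and 20 min compound exposure, both at room temperature; technique: kinetic FluxOR thallium fluorescence, 10-s 1-Hz baseline, 110-s post-stimulus read; read-out basis: B score of baseline-normalized fluorescence ratio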
hERG rescue: hERG rescue from dofetilide block, primary screen, cell-based, CHO-hERG, FluxOR thallium flux, dofetilide IC70; Voltage-gated inwardly rectifying potassium channel KCNH2 (Homo sapiens), Q12809; dofetilide IC70 present; activation (rescue from dofetilide block), less the hit threshold, % at 10 µM; hit rate 0.51% among 310,000;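 active means activation above the mean of controls blocked by dofetilide plus 5 SD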;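 further: thallium influx through hERG after potassium depolarization seen as dye fluorescence rise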
KCNK9 block conf: KCNK9 potassium channel inhibitors, confirmation, HEK293 cells, thallium flux, duplicate. FluxOR thallium flux fluorescence. shares compounds with KCNK9 inh. hit rate 43% among 4,900. inhibition, % at 10 µM;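 active means thallium signal inhibited by more than 5 SD of the compound-free buffer control wells, on both duplicate plates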
Kir21 sel: mouse Kir2.1 channel inhibition, confirmation, selectivity assay for KCNK9 modulator project, cell-based, HEK293, thallium flux; shares compounds with KCNK9 inh; Kir2.1 cells, FluxOR thallium flux fluorescence; inhibition, % at 10 µM; hit rate 4% among 4,900; AID 492993, 2010;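 active means thallium signal drop more than 5 SD beyond the mean of the no-compound control wells, seen in both duplicate plates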;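 further: signal is fluorescence rise after thallium addition divided by baseline fluorescence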
HEK293 Tl ctr: thallium flux in non-induced HEK293 cells, confirmation, counter-screen for KCNK9 inhibitor project, cell-based, second counter screen, non-induced KCNK9-HEK293; shares compounds with KCNK9 inh; FluxOR thallium flux; inhibition, % at 10 µM; hit rate 40% among 4,900; AID 492997, 2010;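 active means thallium signal drop beyond 5 SD of the untreated control mean, on both duplicate plates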
Hits are given with their value; – = inactive; · = no result shown. The list is not random: actives were taken first. Their share in the collection is about 3.7%.

SMILES | KCNK3 block | KCNQ1 inh | Kir21 inh | KCNK9 inh | KCNQ1 pot | hERG rescue | KCNK9 block conf | Kir21 sel | HEK293 Tl ctr
COc1cc(C(=O)Nc2cc3c(cc2N2CCCCC2)n(C)c(=O)n3C)cc(OC)c1OC | – | – | – | -19.6 | – | – | 67.0% | – | –
Cc1ccc(OCCNC(=O)c2ccc3ccccc3n2)cc1 | – | – | – | – | – | – | – | – | –
O=C(c1ccc(F)cc1)C1CCN(C(=S)Nc2ccc(F)cc2)CC1 | – | – | – | – | – | – | · | · | ·
Cc1ccc(CC(=O)NNC(=O)c2cccs2)cc1C | – | · | · | · | · | · | · | · | ·
COc1ccc(S(=O)(=O)n2ccc(C(C)Oc3ccc(-c4ccccc4)c(F)c3)n2)cc1 (stereo unspecified) | – | – | – | -11.2 | – | – | 61.0% | – | 39.5%
COC(=O)C1=C(C)N(Cc2ccccc2)C(=NCC2CC2)N[C@H]1c1ccccc1 | – | · | · | · | · | · | · | · | ·
O=C(N/N=C/c1cccnc1)c1cc(-c2ccccc2)nc2ccccc12 | – | – | – | – | – | – | · | · | ·
CC(C)c1ccc(/C=N/NC(=O)C(=O)NCCCN2CCOCC2)cc1 | – | – | – | – | – | – | · | · | ·
CC(=O)Oc1c(Br)cc(N(C(C)=O)S(=O)(=O)c2ccccc2)c2ccccc12 | – | – | – | – | – | – | · | · | ·
O=C(CSc1nc(Cc2ccccc2)nc2ccccc12)c1ccc2c(c1)OCCO2 | – | – | – | -14 | – | – | 57% | – | 34%
CC(NCC(=O)Nc1cc(S(=O)(=O)N2CCCCCC2)ccc1Cl)c1ccccc1 (stereo unspecified) | – | – | – | – | – | – | – | – | –
O=C(OCC#CCSc1nnc(-c2ccc(Br)cc2)o1)c1cccs1 | – | – | – | -11.9 | – | – | – | – | 40.0%
COc1ccccc1C(=O)NS(=O)(=O)c1ccc(C)cc1 | – | · | · | · | · | · | · | · | ·
COc1cccc(NC(=O)Nc2nc(SC)ns2)c1 | – | – | – | – | – | – | · | · | ·
CCOC(=O)Cn1c(S(=O)(=O)Cc2cccc(F)c2)nc(-c2ccccc2)c1-c1ccccc1 | – | – | – | -11 | – | – | 50% | – | 30%
CC(C)Oc1ccc(CCC(=O)N/N=C/c2ccc3c(c2)OCO3)cc1 | – | – | – | – | – | – | · | · | ·
CC(C)(C)OC(=O)C[C@@H]1C/C=C\C[C@@H](CC(=O)N[C@@H](CO)Cc2ccccc2)C(=O)NCCOC1=O | – | · | · | · | · | · | · | · | ·
C#Cc1ccc([C@H]2C=C(C(=O)NCc3ccccc3)O[C@@H](OCc3ccc(CO)cc3)C2)cc1 | – | – | – | – | – | – | – | – | –
N/C(Cc1ccc([N+](=O)[O-])cc1)=N\OC(=O)COc1cccc2ccccc12 | – | – | – | -8.34 | – | – | – | – | 37.0%
O=C(Nc1ccc2nc3n(c(=O)c2c1)CCCCC3)C(=O)N1CCN(c2ccc(F)cc2)CC1 | – | – | – | – | – | – | · | · | ·
COc1ccc(C)cc1S(=O)(=O)N1CCN(C)CC1c1ccccc1 (stereo unspecified) | – | · | · | · | · | · | · | · | ·
Cc1cc2nc(-c3ccc(SCc4ccc(C(=O)O)cc4)nc3)[nH]c2cc1C | – | – | – | – | – | – | · | · | ·
CCOC(=O)C1(Cc2ccccc2)CCN(Cc2cccc3nccnc23)CC1 | – | – | – | – | – | – | – | – | –

Compound activity as filed in PubChem BioAssay.
